Laboratory results reported in ChEMBL document CHEMBL4130637, “25 S-Adamantyl-23-yne-26,27-dinor-1α,25-dihydroxyvitamin D3: Synthesis, Tissue Selective Biological Activities, and X-ray Crystal Structural Analysis of Its Vitamin D Receptor Complex” (J Med Chem, 2018).
Activity calls are given as the source filed them. The rule behind the calls is not given here.

Legend:
[1] = target: T1, Vitamin D3 receptor (Homo sapiens) (UniProt P11473); experiment: Agonist activity at VDR in human MG63 cells assessed as increase in CYP24A1 gene expression at 100 nM after 24 hrs by RT-PCR method relative to 1,25(OH)2D3; format: cell-based
T1 sequence (whole entry): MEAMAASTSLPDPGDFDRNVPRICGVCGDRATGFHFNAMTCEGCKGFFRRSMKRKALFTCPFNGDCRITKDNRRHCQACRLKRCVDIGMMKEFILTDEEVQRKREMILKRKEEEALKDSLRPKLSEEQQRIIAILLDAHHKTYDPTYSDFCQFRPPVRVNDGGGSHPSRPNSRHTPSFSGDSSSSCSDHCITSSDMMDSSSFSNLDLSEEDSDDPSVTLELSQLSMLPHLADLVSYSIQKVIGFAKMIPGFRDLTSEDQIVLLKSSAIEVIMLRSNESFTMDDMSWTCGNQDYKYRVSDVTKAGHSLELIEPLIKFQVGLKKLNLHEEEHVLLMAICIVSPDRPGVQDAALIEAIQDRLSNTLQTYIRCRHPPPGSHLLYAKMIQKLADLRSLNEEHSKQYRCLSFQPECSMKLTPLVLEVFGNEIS
How it was run: (§1)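 Cells treated with ligand at 100 nM for 24 h. mRNA of the target gene measured by reverse transcription and quantitative real-time PCR. Expression given as percentage of that induced by an equal concentration of 1,25(OH)2D3. Significance tested versus vehicle control.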

[2] = target: T1, Vitamin D3 receptor (Homo sapiens); experiment: Agonist activity at VDR in human U937 cells assessed as increase in CAMP gene expression at 100 nM after 24 hrs by RT-PCR method relative to 1,25(OH)2D3; format: cell-based; how it was run: as §1
Vitamin D3 receptor [3] = target: T2, Vitamin D3 receptor (Homo sapiens, UniProt P11473); experiment: Transactivation of VP16-tagged VDR (unknown origin) expressed in HEK293 cells harboring pCMX-GAL4-SRC-1 and MH100(UAS) X 4tk-LUC reporter plasmid assessed as increase in SRC-1 recruitment by […] reporter gene based mammalian two-hybrid assay; format: cell-based
T2 sequence (P11473 whole entry): T1 sequence (whole entry)

[4] = target: T1, Vitamin D3 receptor (Homo sapiens); experiment: Agonist activity at VDR in human SW480 cells assessed as increase in CYP24A1 gene expression at 100 nM after 24 hrs by RT-PCR method relative to 1,25(OH)2D3; format: cell-based; how it was run: as §1
[5] = Drug uptake in human MG63 cells at 1 uM after 10 mins by HPLC analysis; format: ADME, cell-based; conditions: mg-63, 10 min
How it was run: (§2)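 MG63 cells cultured with compound (1 µM) in medium containing 10% FBS. Uptake sampled at 5 and 10 min, stability after 24 h of culture. Compound levels in cells and medium determined by HPLC.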

Vitamin D3 receptor [6] = target: T2, Vitamin D3 receptor; experiment: Transactivation of VDR (unknown origin) expressed in HEK293 cells harboring TK-Spp X 3-LUC reporter plasmid after 24 hrs by luciferase reporter gene assay; format: cell-based
How it was run: (§3)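 HEK293 cells transfected with pCMX-VDR and TKSpp × 3-LUC reporter. Cells treated with vehicle or ligand at 10-14 M to 10^-8 M for 24 h, then harvested. Luciferase activity assayed alongside β-galactosidase activity.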

[7] = target: T1, Vitamin D3 receptor (Homo sapiens); experiment: Agonist activity at VDR in human HaCaT cells assessed as increase in CAMP gene expression at 100 nM after 24 hrs by RT-PCR method relative to 1,25(OH)2D3; format: cell-based; how it was run: as §1
[8] = target: T1, Vitamin D3 receptor (Homo sapiens); experiment: Agonist activity at VDR in HEK293 cells assessed as increase in CYP24A1 gene expression at 100 nM after 24 hrs by RT-PCR method relative to 1,25(OH)2D3; format: cell-based; how it was run: as §1
[9] = Drug uptake in human MG63 cells at 1 uM after 5 mins by HPLC analysis; format: ADME, cell-based; conditions: mg-63, 5 min; how it was run: as §2
[10] = target: T1, Vitamin D3 receptor (Homo sapiens); experiment: Agonist activity at VDR in human U937 cells assessed as increase in CYP24A1 gene expression at 100 nM after 24 hrs by RT-PCR method relative to 1,25(OH)2D3; format: cell-based; how it was run: as §1
Vitamin D3 receptor [11] = target: T2, Vitamin D3 receptor; experiment: Transrepression of VP16-tagged VDR (unknown origin) expressed in HEK293 cells harboring pCMX-GAL4-NCoR and MH100(UAS) X 4tk-LUC reporter plasmid assessed as increase in NCoR recruitment by […] reporter gene based mammalian two-hybrid assay; format: cell-based
Vitamin D3 receptor [12] = target: T2, Vitamin D3 receptor; experiment: Displacement of [26,27-Methyl-3H]-1,25(OH)2D3 from recombinant human GST-tagged VDR LBD (140 to 427 residues) expressed in Escherichia coli BL21 preincubated for 30 mins followed by radioligand addition measured after 20 hrs
How it was run: (§4)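 GST-VDR fusion protein incubated with [3H]1,25(OH)2D3 plus unlabeled competitor over a range of concentrations. Values are means ± standard deviations of triplicate assays.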

[13] = target: T1, Vitamin D3 receptor (Homo sapiens); experiment: Agonist activity at VDR in human SW480 cells assessed as increase in TRPV6 gene expression at 100 nM after 24 hrs by RT-PCR method relative to 1,25(OH)2D3; format: cell-based; how it was run: as §1
[14] = target: T1, Vitamin D3 receptor (Homo sapiens); experiment: Transactivation of VDR (unknown origin) expressed in HEK293 cells harboring TK-Spp X 3-LUC reporter plasmid after 24 hrs by luciferase reporter gene assay relative to control; format: cell-based; how it was run: as §3
[15] = target: T1, Vitamin D3 receptor (Homo sapiens); experiment: Agonist activity at VDR in human MG63 cells assessed as increase in OCN gene expression at 100 nM after 24 hrs by RT-PCR method relative to 1,25(OH)2D3; format: cell-based; how it was run: as §1
[16] = target: T1, Vitamin D3 receptor (Homo sapiens); experiment: Agonist activity at VDR in human SW480 cells assessed as increase in E-cadherin gene expression at 100 nM after 24 hrs by RT-PCR method relative to 1,25(OH)2D3; format: cell-based; how it was run: as §1
[17] = target: T1, Vitamin D3 receptor (Homo sapiens); experiment: Transactivation of VDR (unknown origin) expressed in HEK293 cells harboring TK-Spp X 3-LUC reporter plasmid after 24 hrs by luciferase reporter gene assay relative to 1,25(OH)2D3; format: cell-based; how it was run: as §3
[18] = target: T1, Vitamin D3 receptor (Homo sapiens); experiment: Agonist activity at VDR in human HaCaT cells assessed as increase in CYP24A1 gene expression at 100 nM after 24 hrs by RT-PCR method relative to 1,25(OH)2D3; format: cell-based; how it was run: as §1
[19] = Stability in human MG63 cells assessed as parent compound remaining at 1 uM after 24 hrs by HPLC analysis; format: ADME, cell-based, MG-63; conditions: read-out: Stability; how it was run: as §2
Vitamin D3 receptor [20] = target: T2, Vitamin D3 receptor; experiment: Transactivation of VP16-tagged VDR (unknown origin) expressed in HEK293 cells harboring pCMX-GAL4-RXRalpha and MH100(UAS) X 4tk-LUC reporter plasmid assessed as increase in interaction with RXRalpha by […] reporter gene based mammalian two-hybrid assay; format: cell-based
[21] = target: T1, Vitamin D3 receptor (Homo sapiens); experiment: Displacement of [26,27-Methyl-3H]-1,25(OH)2D3 from recombinant human GST-tagged VDR LBD (140 to 427 residues) expressed in Escherichia coli BL21 preincubated for 30 mins followed by radioligand addition measured after 20 hrs relative to 1,25(OH)2D3; how it was run: as §4
[22] = Drug degradation in human MG63 cells at 1 uM after 24 hrs by HPLC analysis; format: ADME, cell-based, MG-63; conditions: read-out: Drug degradation; how it was run: as §2

Structure (SMILES)	Activity [1]	Activity [2]	EC50 (Vitamin D3 receptor [3])	Activity [4]	Drug uptake [5]	EC50 (Vitamin D3 receptor [6])	Activity [8]	Drug uptake [9]	Activity [10]	IC50 (Vitamin D3 receptor [11])	IC50 (Vitamin D3 receptor [12])	Activity [14]	Activity [15]	Emax [17]	Activity [18]	remaining at 24 h, 1 µM [19]	EC50 (Vitamin D3 receptor [20])	inhibition [21]	further results
C=C1/C(=C\C=C2/CCC[C@]3(C)[C@@H]([C@H](C)CC#C[C@@H](O)C45CC6CC(CC(C6)C4)C5)CC[C@@H]23)C[C@@H](O)C[C@@H]1O	44%	96%	> 1.2 nM	8%	6%	0.03 nM	160%	3.1%	54%	0.09 nM	0.24 nM	90%	64%	87%	7%	49%	> 0.14 nM	50%	Activity [7]: 24%; Activity [13]: 22%; Activity [16]: 12%
C=C1/C(=C\C=C2/CCC[C@]3(C)[C@@H]([C@H](C)CCCC(C)(C)O)CC[C@@H]23)C[C@@H](O)C[C@@H]1O [CALCITRIOL]	–	–	–	–	2.3%	–	–	3.4%	–	–	–	–	–	–	–	70%	–	–	metabolised at 24 h, 1 µM [22]: 30%
C=C1/C(=C\C=C2/CCC[C@]3(C)[C@@H]([C@H](C)CC#C[C@H](O)C45CC6CC(CC(C6)C4)C5)CC[C@@H]23)C[C@@H](O)C[C@@H]1O	Active	Active	> 3.2 nM	Active	9.5%	> 5.69 nM	Active	6.9%	Active	1.75 nM	3.13 nM	–	Active	–	Active	90%	> 1.2 nM	4%	–
C=C1[C@H](O)CC(=C/C=C2\CCC[C@]3(C)[C@@H]([C@H](C)CC#C[C@@H](O)C45CC6CC(CC(C6)C4)C5)CC[C@@H]23)C[C@H]1O	58%	–	–	50%	9.7%	–	100%	6.1%	85%	–	–	170%	–	81%	30%	43%	–	–	–
